Measurements published in BindingDB's records for doi:10.1016/j.bmc.2010.02.001 (University of Alberta, 2010).

Target: LL-diaminopimelate aminotransferase, chloroplastic (Arabidopsis thaliana, UniProt Q93ZN9)
Assay: Inhibition of Arabidopsis thaliana LL-DAP-AT expressed in Escherichia coli by aminobenzaldehyde-based assay
Method in brief: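 Recombinant C-terminal His6-tagged enzyme in 1 mL cells at 0.0043 mg/mL final. Final substrates: 8.5 mM 2-oxoglutarate, 7 mM 2-aminobenzaldehyde, 2.0 mM LL-DAP (racemic DAP), in 100 mM HEPES-KOH pH 7.6. Inhibitor in DMSO at 200, 100, 50, 25, 10 and 5 µM final. A440 read every 2 min for 200 min. Initial slopes compared with the DMSO control gave percentage inhibition, from which IC50 was calculated.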

LL-diaminopimelate aminotransferase, chloroplastic, sequence (Q93ZN9 whole entry): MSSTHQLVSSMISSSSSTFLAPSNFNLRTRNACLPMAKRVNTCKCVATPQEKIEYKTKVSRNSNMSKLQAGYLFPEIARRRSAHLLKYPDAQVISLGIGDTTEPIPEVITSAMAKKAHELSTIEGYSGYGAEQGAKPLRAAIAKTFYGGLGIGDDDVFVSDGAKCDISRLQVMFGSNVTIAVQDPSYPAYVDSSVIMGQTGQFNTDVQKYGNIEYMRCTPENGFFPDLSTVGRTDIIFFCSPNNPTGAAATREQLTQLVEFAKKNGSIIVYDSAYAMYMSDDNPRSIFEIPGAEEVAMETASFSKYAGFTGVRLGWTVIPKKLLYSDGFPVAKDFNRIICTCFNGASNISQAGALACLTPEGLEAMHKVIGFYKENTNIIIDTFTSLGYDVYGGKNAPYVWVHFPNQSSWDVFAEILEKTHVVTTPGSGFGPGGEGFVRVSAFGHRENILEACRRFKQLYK

`NC(N=NCc1ccc(-c2cccc([N+](=O)[O-])c2)o1)=N[N+](=O)[O-]` [N'-nitro-2-((5-(3-nitrophenyl)furan-2-yl)methylene)hydrazinecarboximidamide] was tested, and the IC50 was greater than 200 µM.
